Sampled rows, rich in hits. Any-hit rate of the full collection: about 2.9%.
DUSP1 inh: blocks human MKP-1 phosphatase activity | P28562 | 0.15% of 65,000 active | inhibition, %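 (compounds tested at a single concentration somewhere between 10 and 100 µM)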 | recombinant MKP-1, OMFP hydrolysis fluorescence;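 active means inhibition above about 50%, limit read from the data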;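 further: 0% = DMSO max control wells and 100% = wells with enzyme stopped by NaOH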
Cdc25B inh: human M-phase inducer phosphatase 2 inhibition | P30305 | recombinant Cdc25B, OMFP fluorescence Ex485/Em525 | inhibition, %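 (compounds tested at 10 µM final in the well)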 | 0.1% of 65,000 active | AID 368; in the data active means inhibition above about 50%
BAP1 inh: blocks human BAP1 ubiquitin-AMC hydrolysis; 0.48% of 72,000 active; AID 436; recombinant BAP1, Ub-AMC hydrolysis fluorescence kinetic; stronger effect = lower value; calls only at 20 µM; Q92560;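 active means activity remaining at or below 50% of control, provided the compound also passes the data quality filters; inactive means the rest, including low values that fail the filters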;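 further: 100% = DMSO wells rate and 0% = substrate alone blank rate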
Ec RNAP inh: inhibitors of Escherichia coli RNA polymerase; P0A8V2; E. coli RNA polymerase, fluorescence transcription assay; inhibition, %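 (tested at 10 µM)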; 0.2% of 62,000 active; in the data active means inhibition above about 20%;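 further: 0% = enzyme without compound and 100% = no enzyme blank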
Target sequence (P0A8V2 whole entry, looked up): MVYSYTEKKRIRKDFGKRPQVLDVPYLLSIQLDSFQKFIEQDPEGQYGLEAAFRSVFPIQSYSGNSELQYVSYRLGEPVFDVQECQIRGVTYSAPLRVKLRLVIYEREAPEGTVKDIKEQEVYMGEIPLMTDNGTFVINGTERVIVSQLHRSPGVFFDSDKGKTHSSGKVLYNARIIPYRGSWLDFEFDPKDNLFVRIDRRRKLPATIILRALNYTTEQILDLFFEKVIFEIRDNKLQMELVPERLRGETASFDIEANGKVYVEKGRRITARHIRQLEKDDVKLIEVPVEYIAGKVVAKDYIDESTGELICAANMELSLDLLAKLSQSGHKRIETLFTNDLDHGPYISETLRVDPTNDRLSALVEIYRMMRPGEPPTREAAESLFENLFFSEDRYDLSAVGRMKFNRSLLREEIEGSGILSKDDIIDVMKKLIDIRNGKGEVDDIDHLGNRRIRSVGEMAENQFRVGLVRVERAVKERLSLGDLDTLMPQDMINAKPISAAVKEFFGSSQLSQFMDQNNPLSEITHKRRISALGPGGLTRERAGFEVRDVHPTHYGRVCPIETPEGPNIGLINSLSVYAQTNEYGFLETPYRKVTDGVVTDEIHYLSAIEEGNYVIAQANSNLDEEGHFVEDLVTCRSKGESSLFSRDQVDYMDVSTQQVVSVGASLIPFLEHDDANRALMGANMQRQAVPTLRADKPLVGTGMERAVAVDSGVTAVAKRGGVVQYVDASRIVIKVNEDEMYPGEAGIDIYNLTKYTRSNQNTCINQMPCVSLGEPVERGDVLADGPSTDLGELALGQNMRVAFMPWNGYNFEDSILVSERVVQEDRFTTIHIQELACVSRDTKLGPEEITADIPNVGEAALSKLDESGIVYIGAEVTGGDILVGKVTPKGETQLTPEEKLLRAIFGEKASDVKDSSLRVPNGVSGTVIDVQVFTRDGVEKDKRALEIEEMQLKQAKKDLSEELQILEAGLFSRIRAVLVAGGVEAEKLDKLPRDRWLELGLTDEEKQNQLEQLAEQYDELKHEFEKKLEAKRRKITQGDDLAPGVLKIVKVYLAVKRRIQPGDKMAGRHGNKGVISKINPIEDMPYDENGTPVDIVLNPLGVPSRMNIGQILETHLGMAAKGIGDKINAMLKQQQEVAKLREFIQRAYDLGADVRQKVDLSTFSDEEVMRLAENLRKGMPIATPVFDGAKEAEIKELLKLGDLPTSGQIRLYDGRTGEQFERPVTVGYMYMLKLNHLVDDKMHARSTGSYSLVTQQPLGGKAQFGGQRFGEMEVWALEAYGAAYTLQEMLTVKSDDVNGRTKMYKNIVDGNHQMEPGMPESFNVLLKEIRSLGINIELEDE
Hsp90 inh: displaces geldanamycin probe from tumor Hsp90. P07900. NCI-N417 lysate Hsp90, Cy3B-geldanamycin FP displacement. inhibition, % at 30 µM. 0.35% of 64,000 active. AID 429;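 active means inhibition above 50%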;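 further: 0% = tracer plus lysate wells and 100% = tracer alone without lysate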
Ecoli tolC: E. coli tolC mutant growth inhibition; AID 573; E. coli BW25113 tolC mutant growth, OD615; growth inhibition, % at 10 µM (by protocol); 2.2% of 65,000 active;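 active means growth inhibition at or above a cutoff equal to the mean over every tested compound plus 3 SD, cut at about 60% in these data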;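 further: growth measured after 20 h incubation at 37 °C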
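Doses: one dose of 10 µM final / Material: E. coli BW25113 ΔtolC::kan, tolC deletion mutant strain / Buffer or medium: LB with kanamycin 50 µg/mL / Evaluation: percent growth inhibition / Detection: optical density read at 615 nm / Incubation: 37 °C, 20 h exposure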
Redox H2O2 0p5DTT: generates H2O2 by redox cycling in 0.5 mM DTT. shares compounds with Cdc25B inh. cell-free redox cycling H2O2 generation. EC50, µM. 50% of 30 active; in the data active means EC50 below about 30 µM
Redox 1 DTT: generates H2O2 by redox cycling in 1 mM DTT. shares compounds with Cdc25B inh. cell-free redox cycling H2O2 generation. EC50, µM. 30 tested, under 10 active; in the data active means EC50 below about 50 µM
Redox cycler: redox cycling H2O2 generation, MKP probe counter-screen; shares compounds with DUSP1 inh; AID 672; DTT, phenol red/HRP; 60 tested, under 10 active; EC50, µM; call rule not given here
BAP1 inh conf: BAP1 (human) enzyme inhibition, confirmed; shares compounds with BAP1 inh; purified BAP1, Ub-ethyl ester hydrolysis, HPLC; stronger effect = lower value; % of control activity, % at 20 µM; 8% of 310 active; AID 753;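 active means percent of control activity at or below 60%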
* hit, by the source's call; i = inactive; . = no result shown; + = active, no number; ! = repeats disagree.

SMILES | DUSP1 inh | Cdc25B inh | BAP1 inh | Ec RNAP inh | Hsp90 inh | Ecoli tolC | others
FC(F)(F)c1ccc2c(c1)nnn2C1CCN(Cc2nnnn2Cc2ccccc2)CC1 | 12.8 | -19.0 | i | 3.1 | -2.5 | 63.5*
CCOc1ccc(C(=O)Nc2ccc(Cl)cc2C(=O)c2ccccc2)cc1 | . | . | i | . | . | .
COc1ccc(C(CC(=O)N2CCC3(CC2)OCCO3)NS(=O)(=O)c2ccc(F)cc2)cc1 (configuration not stated) | 2.8 | 52.3* | i | -7.3 | 2.7 | -1.9
CCn1nc(-c2cccs2)nc2c(=O)n(C)c(=O)nc1-2 | 103.6* | 100.6* | + | 8.8 | 98.5* | 97.5* | Redox H2O2 0p5DTT=0.646*;Redox 1 DTT=1.05*;Redox cycler=13.7*;BAP1 inh conf=93.5
COc1cc2c(cc1OC)-c1c(OC)c(OC)cc3c1C(C2)N(C)CC3 (configuration not stated) | 15.8 | 2.7 | i | -1.8 | 91.0* | 18.4
C[C@H]1C2Cc3ccc(O)cc3C1(C)CCN2CC1CC1 (some centres not stated) | . | . | i | . | 0.7 | .
O=P(Nc1ccccc1Cl)(Oc1ccccc1)Oc1ccccc1 | . | . | i | . | . | .
CCCCn1c(=O)c(C(=O)Nc2cnccn2)c(O)c2ccccc21 | -1.4 | 5.4 | i | 6.3 | -0.2 | 98.8*
CC(C)[C@@]1(NC(=O)[C@@H]2C=C3c4cccc5[nH]cc(c45)C[C@H]3N(C)C2)O[C@@]2(O)[C@@H]3CCCN3C(=O)[C@H](Cc3ccccc3)N2C1=O | 23.7 | -4.5 | . | -0.5 | -9.3 | 9.8
CC(C)CCOC(=O)c1c(N)n(CC2CCCO2)c2nc3ccccc3nc12 (configuration not stated) | 34.9 | 4.8 | . | -8.2 | -8.0 | 60.5*
CN(N=O)c1ccc(O)c(O)c1 | . | . | i | . | 92.8* | .
Cc1cccn2c(=O)c3c(nc12)N1CCC(Cc2ccccc2)CC1C1(C3)C(=O)N(C)C(=O)N(C)C1=O (configuration not stated) | 36.5 | -2.3 | . | 8.3 | -0.8 | 67.2*
CCC(N)C(=O)c1ccc(F)cc1 (configuration not stated) | . | . | i | . | . | .
CCCCn1c(NC(=O)c2ccco2)c(C(=O)OCC)c2nc3ccccc3nc21 | 22.0 | 32.8 | . | -6.4 | 72.5* | 38.5
CC1=C(C(=O)OC(C)C)C2(C(=O)Nc3ccccc32)C(C(=O)OCc2ccccc2)=C(N)O1 (configuration not stated) | . | . | i | . | . | .
CC12CCC(O)CC1CCC1C2CCC2(C)C(OC(=O)c3ccccc3)CCC12 (configuration not stated) | . | . | i | . | . | .
Cc1ccccc1C1=NCC(=O)N(CC(=O)NCc2ccco2)c2sc3c(c21)CCCC3 | 4.0 | 4.9 | i | 5.9 | -4.6 | 61.0*
CCSc1nc2ccccc2c(=O)n1-c1cccc(C)c1 | . | . | i | . | . | .
Cc1nc2cc(-c3cccc(F)c3)nn2c(C)c1CCC(=O)N1CCC2(CC1)OCCO2 | 60.2* | -5.7 | i | 2.3 | -5.2 | 9.9 | Redox cycler=>50
CC(C)OC(=O)c1c(N)n(CC2CCCO2)c2nc3ccccc3nc12 (configuration not stated) | -10.7 | -1.0 | . | -39.2 | -6.7 | 16.0
CN1C2CCC1CC(OC(=O)CCN1CCCC1)C2 (configuration not stated) | -2.0 | 76.6* | i | 6.8 | -0.1 | -7.6
COc1ccc2c(c1OC)C(=O)O[C@H]2[C@@H]1c2cc3c(cc2CCN1C)OCO3 | . | . | i | . | -1.6 | .
CN(C)c1ccc(NC(=O)CN2C(=O)CN=C(c3ccccc3)c3ccccc32)cc1 | 34.2 | -5.9 | i | 4.5 | 1.1 | 14.2
N=c1sc2c(n1Cc1ccccc1)CCCC2 | -15.7 | 1.3 | i | -0.5 | -0.2 | -3.2
CCCCOCCCn1c(N)c(C(=O)OCCOC)c2nc3ccccc3nc21 | -14.0 | 30.2 | . | -49.4 | -1.8 | 7.6
SMILES | DUSP1 inh | Cdc25B inh | BAP1 inh | Ec RNAP inh | Hsp90 inh | Ecoli tolC | others
Clc1ccc(COC(Cn2ccnc2)c2ccc(Cl)cc2Cl)c(Cl)c1 (configuration not stated) | 0.5 | 4.3 | i | 9.9 | 3.5 | 100.0*
CCCCn1c(=O)c(C(=O)Nc2nc3ccccc3[nH]2)c(O)c2ccccc21 | -21.2 | -3.2 | + | 8.8 | 0.9 | -7.8
CC(=O)Oc1ccc(OC(C)=O)c2c1C1(Cl)C(Cl)=C(Cl)C2(Cl)C1(Cl)Cl | . | . | i | . | . | .
CCC(=Nc1ccc2c(c1)CCC2)c1c(O)n(C2CCCCC2)c(=O)[nH]c1=O | -30.2 | -0.9 | + | 1.1 | -4.8 | -22.8 | BAP1 inh conf=83.7
CCOC(=O)c1c(N)n(Cc2ccco2)c2nc3ccccc3nc12 | 10.6 | -0.5 | i | -26.4 | 30.3 | 7.6
N=c1c2c(n(Cc3ccc(Cl)cc3Cl)c3c1CCC3)CCCC2 | -6.5 | -26.8 | i | -9.5 | 2.4 | 100.0*
C[C@H]1CCCC(=O)CCC/C=C/c2cc(O)cc(O)c2C(=O)O1 | 1.4 | -15.4 | i | 7.7 | 87.1* | 28.7
NC(Cc1cc(O)c(O)cc1O)C(=O)O (configuration not stated) | . | . | + | . | 93.6* | .
COCCCn1c(N)c(C(=O)NCCC(C)C)c2nc3ccccc3nc21 | 54.9* | 5.1 | i | . | -10.5 | 17.7 | Redox cycler=>50
Cc1ccc(Cn2nnnc2CN2CCC(n3nnc4cc(C(F)(F)F)ccc43)CC2)cc1 | 35.0 | -28.2 | i | 5.0 | -1.4 | 59.8
CC(C)[C@@]1(NC(=O)[C@@H]2C[C@@H]3c4cccc5[nH]cc(c45)C[C@H]3N(C)C2)O[C@@]2(O)[C@@H]3CCCN3C(=O)[C@H](Cc3ccccc3)N2C1=O | 7.3 | 2.4 | i | 9.1 | 87.0*! | 1.2
Cc1ccc(N)c(C(=O)c2cccc(Cl)c2)c1 | . | . | i | . | . | .
CN1CC[C@@]2(C)c3cc(O)ccc3N(C)C12 (some centres not stated) | . | . | i | . | 90.8* | .
CCCCCCn1c(N)c(C(=O)NCCN2CCOCC2)c2nc3ccccc3nc21 | 28.7 | -27.1 | . | -7.7 | -6.2 | 76.1*
c1ccc2cc3ncccc3cc2c1 | . | . | i | . | . | .
CCOC(=O)C1=C(N)OC2=C(C(=O)CCC2)C12C(=O)N1c3c(ccc(C)c32)C(C)=CC1(C)C (configuration not stated) | 41.7 | 4.9 | i | 5.6 | -3.4 | 70.0*
O=C1C=Cc2ccccc2C1=O | 94.3* | 99.0* | . | . | . | -4.4 | Redox H2O2 0p5DTT=25.6*;Redox 1 DTT=>50;Redox cycler=>50
COc1ccc(CNCCc2cccc(F)c2)c(OC)c1C | . | . | i | . | . | .

Screens (PubChem BioAssay)
